Results as given in ChEMBL document CHEMBL1926569, “Novel (E)-1-(4-methyl-2-(alkylamino)thiazol-5-yl)-3-arylprop-2-en-1-ones as potent antimicrobial agents” (2011).
Values after ≈ are worked out from the molar mass of the structure shown.

Legend:
Salmonella typhimurium [1] = assay: Antibacterial activity against Salmonella Typhimurium ATCC 13311 after 24 hrs by microdilution method; assay type: functional, Salmonella enterica subsp. enterica serovar Typhimurium; details: Salmonella enterica, ATCC 13311, 24 h
Summary of the method: (§1)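 Broth microdilution in 96-well plates. Bacterial suspensions were adjusted in sterile saline to 1.0 × 10⁵ CFU/ml, prepared daily and kept at 4 °C. Compound was added to LB broth with 1.0 × 10⁴ CFU per well and shaken at 160 rpm for 24 h at […] (so in the source). MIC is the lowest concentration with no visible growth under a binocular microscope. OD655 was also read. Duplicate, repeated three times.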

Micrococcus flavus [2] = assay: Antibacterial activity against Micrococcus flavus ATCC 10240 incubated for 24 hrs followed by serial sub-cultivation for 24 hrs by microdilution; assay type: functional; details: ATCC 10240, 24 h
Summary of the method: (§2)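 MBC: after the 24 h LB broth microdilution (1.0 × 10⁴ CFU per well, 160 rpm), wells were serially sub-cultured into fresh broth plates and incubated a further 24 h. MBC is the lowest concentration with no visible growth, taken as 99.5% killing of the original inoculum. Duplicate, repeated three times.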

Aspergillus ochraceus [3] = assay: Ratio of bifonazole to compound for Aspergillus ochraceus ATCC 12066; assay type: functional
Salmonella typhimurium [4] = assay: Antibacterial activity against Salmonella Typhimurium ATCC 13311 incubated for 24 hrs followed by serial sub-cultivation for 24 hrs by microdilution; assay type: functional, Salmonella enterica subsp. enterica serovar Typhimurium; details: Salmonella enterica, ATCC 13311, 24 h; summary of the method: as §2
Candida albicans [5] = assay: Antifungal activity against Candida albicans isolated from human incubated for 72 hrs followed by serial sub-cultivation for 72 hrs by serial dilution technique; assay type: functional
Summary of the method: (§3)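 MFC: material from 72 h malt broth microdilution wells was serially sub-cultured into fresh broth plates and incubated a further 72 h at 28 °C. Fungicidal concentration is taken from growth after sub-culture. Duplicate, repeated three times.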

Trichoderma viride [6] = assay: Antifungal activity against Trichoderma viride IAM 5061 after 72 hrs by serial dilution technique; assay type: functional; details: IAM 5061, 72 h
Summary of the method: (§4)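 Modified microdilution in 96-well plates. Fungi were kept on malt agar at 4 °C. Spores were washed off in sterile 0.85% saline with 0.1% Tween 80. Compounds were dissolved at 1 mg/ml in 5% DMSO with 0.1% Tween 80 and added to malt broth with inoculum. Plates were shaken at 160 rpm for 72 h at 28 °C. Duplicate, repeated three times.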

Pseudomonas aeruginosa [7] = assay: Antibacterial activity against Pseudomonas aeruginosa ATCC 27853 incubated for 24 hrs followed by serial sub-cultivation for 24 hrs by microdilution; assay type: functional; details: ATCC 27853, 24 h; summary of the method: as §2
Penicillium ochrochloron [8] = assay: Antifungal activity against Penicillium ochrochloron ATCC 9112 after 72 hrs by serial dilution technique; assay type: functional; details: ATCC 9112, 72 h; summary of the method: as §4
Aspergillus niger [9] = assay: Ratio of bifonazole to compound for Aspergillus niger ATCC 6275; assay type: functional
Pseudomonas aeruginosa [10] = assay: Antibacterial activity against Pseudomonas aeruginosa ATCC 27853 after 24 hrs by microdilution method; assay type: functional; details: ATCC 27853, 24 h; summary of the method: as §1
Aspergillus ochraceus [11] = assay: Antifungal activity against Aspergillus ochraceus ATCC 12066 incubated for 72 hrs followed by serial sub-cultivation for 72 hrs by serial dilution technique; assay type: functional; details: ATCC 12066, 72 h; summary of the method: as §3
Staphylococcus aureus [12] = assay: Antibacterial activity against Staphylococcus aureus ATCC 6538 incubated for 24 hrs followed by serial sub-cultivation for 24 hrs by microdilution method; assay type: functional; details: ATCC 6538, 24 h; summary of the method: as §2
Staphylococcus aureus [13] = assay: Antibacterial activity against Staphylococcus aureus ATCC 6538 after 24 hrs by microdilution method; assay type: functional; details: ATCC 6538, 24 h; summary of the method: as §1
Bacillus cereus [14] = assay: Antibacterial activity against clinical isolate of Bacillus cereus after 24 hrs by microdilution method; assay type: functional; summary of the method: as §1
Penicillium ochrochloron [15] = assay: Ratio of ketoconazole to compound for Penicillium ochrochloron ATCC 9112; assay type: functional
Aspergillus ochraceus [16] = assay: Antifungal activity against Aspergillus ochraceus ATCC 12066 after 72 hrs by serial dilution technique; assay type: functional; details: ATCC 12066, 72 h; summary of the method: as §4
Listeria monocytogenes [17] = assay: Antibacterial activity against Listeria monocytogenes NCTC 7973 after 24 hrs by microdilution method; assay type: functional; details: NCTC 7973, 24 h; summary of the method: as §1
Candida albicans [18] = assay: Ratio of ketoconazole to compound for Candida albicans isolated from human; assay type: functional
Candida albicans [19] = assay: Ratio of bifonazole to compound for Candida albicans isolated from human; assay type: functional
Penicillium ochrochloron [20] = assay: Antifungal activity against Penicillium ochrochloron ATCC 9112 incubated for 72 hrs followed by serial sub-cultivation for 72 hrs by serial dilution technique; assay type: functional; details: ATCC 9112, 72 h; summary of the method: as §3
Enterococcus faecalis [21] = assay: Antibacterial activity against Enterococcus faecalis isolated from human incubated for 24 hrs followed by serial sub-cultivation for 24 hrs by microdilution; assay type: functional; summary of the method: as §2
Aspergillus ochraceus [22] = assay: Antifungal activity against Aspergillus ochraceus after 72 hrs by serial dilution technique
Aspergillus flavus [23] = assay: Antifungal activity against Aspergillus flavus ATCC 9643 incubated for 72 hrs followed by serial sub-cultivation for 72 hrs by serial dilution technique; assay type: functional; details: ATCC 9643, 72 h; summary of the method: as §3
Aspergillus ochraceus [24] = assay: Ratio of ketoconazole to compound for Aspergillus ochraceus ATCC 12066; assay type: functional
Talaromyces funiculosus [25] = assay: Antifungal activity against Penicillium funiculosum ATCC 36839 after 72 hrs by serial dilution technique; assay type: functional; details: ATCC 36839, 72 h; summary of the method: as §4
Trichoderma viride [26] = assay: Antifungal activity against Trichoderma viride IAM 5061 incubated for 72 hrs followed by serial sub-cultivation for 72 hrs by serial dilution technique; assay type: functional; details: IAM 5061, 72 h; summary of the method: as §3
Bacillus cereus [27] = assay: Antibacterial activity against clinical isolate of Bacillus cereus incubated for 24 hrs followed by serial sub-cultivation for 24 hrs by microdilution; assay type: functional; summary of the method: as §2
Candida albicans [28] = assay: Antifungal activity against Candida albicans isolated from human after 72 hrs by serial dilution technique; assay type: functional; summary of the method: as §4
Micrococcus flavus [29] = assay: Antibacterial activity against Micrococcus flavus ATCC 10240 after 24 hrs by microdilution method; assay type: functional; details: ATCC 10240, 24 h; summary of the method: as §1
Aspergillus niger [30] = assay: Antifungal activity against Aspergillus niger ATCC 6275 incubated for 72 hrs followed by serial sub-cultivation for 72 hrs by serial dilution technique; assay type: functional; details: ATCC 6275, 72 h; summary of the method: as §3
Listeria monocytogenes [31] = assay: Antibacterial activity against Listeria monocytogenes NCTC 7973 incubated for 24 hrs followed by serial sub-cultivation for 24 hrs by microdilution; assay type: functional; details: NCTC 7973, 24 h; summary of the method: as §2
Enterococcus faecalis [32] = assay: Antibacterial activity against Enterococcus faecalis isolated from human after 24 hrs by microdilution method; assay type: functional; summary of the method: as §1
Escherichia coli [33] = assay: Antibacterial activity against Escherichia coli ATCC 35210 after 24 hrs by microdilution method; assay type: functional; details: ATCC 35210, 24 h; summary of the method: as §1
Aspergillus flavus [34] = assay: Antifungal activity against Aspergillus flavus ATCC 9643 after 72 hrs by serial dilution technique; assay type: functional; details: ATCC 9643, 72 h; summary of the method: as §4
Aspergillus niger [35] = assay: Antifungal activity against Aspergillus niger ATCC 6275 after 72 hrs by serial dilution technique; assay type: functional; details: ATCC 6275, 72 h; summary of the method: as §4
Pseudomonas aeruginosa [36] = assay: Ratio of ampicillin MIC to compound MIC for Pseudomonas aeruginosa ATCC 27853; assay type: functional
Talaromyces funiculosus [37] = assay: Ratio of bifonazole to compound for Penicillium funiculosum ATCC 36839; assay type: functional
Penicillium ochrochloron [38] = assay: Ratio of bifonazole to compound for Penicillium ochrochloron ATCC 9112; assay type: functional
Aspergillus fumigatus [39] = assay: Ratio of ketoconazole to compound for Aspergillus fumigatus isolated from human; assay type: functional
Escherichia coli [40] = assay: Antibacterial activity against Escherichia coli ATCC 35210 incubated for 24 hrs followed by serial sub-cultivation for 24 hrs by microdilution; assay type: functional; details: ATCC 35210, 24 h; summary of the method: as §2
Aspergillus fumigatus [41] = assay: Antifungal activity against Aspergillus fumigatus isolated from human incubated for 72 hrs followed by serial sub-cultivation for 72 hrs by serial dilution technique; assay type: functional; summary of the method: as §3
Talaromyces funiculosus [42] = assay: Antifungal activity against Penicillium funiculosum ATCC 36839 incubated for 72 hrs followed by serial sub-cultivation for 72 hrs by serial dilution technique; assay type: functional; details: ATCC 36839, 72 h; summary of the method: as §3
Trichoderma viride [43] = assay: Ratio of bifonazole to compound for Trichoderma viride IAM 5061; assay type: functional

- MIC (Salmonella typhimurium [1]): 49.7 µM (≈ 15 µg/mL)
- MIC (Trichoderma viride [6]): 33.1 µM (≈ 10 µg/mL)
- MIC (Penicillium ochrochloron [8]): 66.2 µM (≈ 20 µg/mL)
- MIC (Pseudomonas aeruginosa [10]): 66.2 µM (≈ 20 µg/mL)
- MIC (Staphylococcus aureus [13]): 66.2 µM (≈ 20 µg/mL)
- MIC (Bacillus cereus [14]): 66.2 µM (≈ 20 µg/mL)
- MIC (Aspergillus ochraceus [16]): 66.2 µM (≈ 20 µg/mL)
- MIC (Listeria monocytogenes [17]): 82.8 µM (≈ 25 µg/mL)
- MIC (Aspergillus ochraceus [22]): 66.2 µM (≈ 20 µg/mL)
- MIC (Talaromyces funiculosus [25]): 33.1 µM (≈ 10 µg/mL)
- MIC (Candida albicans [28]): 66.2 µM (≈ 20 µg/mL)
- MIC (Micrococcus flavus [29]): 31.3 µM (≈ 9.47 µg/mL)
- MIC (Enterococcus faecalis [32]): 66.2 µM (≈ 20 µg/mL)
- MIC (Escherichia coli [33]): 49.7 µM (≈ 15 µg/mL)
- MIC (Aspergillus flavus [34]): 66.2 µM (≈ 20 µg/mL)
- MIC (Aspergillus niger [35]): 33.1 µM (≈ 10 µg/mL)
SMILES: CCNc1nc(C)c(C(=O)/C=C/c2ccc(OC)cc2)s1
- MBC (Micrococcus flavus [2]): 82.5 µM (≈ 24.9 µg/mL)
- Ratio (Aspergillus ochraceus [3]): 10
- MBC (Salmonella typhimurium [4]): 49.7 µM (≈ 15 µg/mL)
- MFC (Candida albicans [5]): 82.8 µM (≈ 25 µg/mL)
- MBC (Pseudomonas aeruginosa [7]): 82.8 µM (≈ 25 µg/mL)
- Ratio (Aspergillus niger [9]): 10
- MFC (Aspergillus ochraceus [11]): 82.8 µM (≈ 25 µg/mL)
- MBC (Staphylococcus aureus [12]): 99.3 µM (≈ 30 µg/mL)
- Ratio (Penicillium ochrochloron [15]): 10
- Ratio (Candida albicans [18]): 10
- Ratio (Candida albicans [19]): 10
- MFC (Penicillium ochrochloron [20]): 82.8 µM (≈ 25 µg/mL)
- MBC (Enterococcus faecalis [21]): 99.3 µM (≈ 30 µg/mL)
- MFC (Aspergillus flavus [23]): 82.8 µM (≈ 25 µg/mL)
- Ratio (Aspergillus ochraceus [24]): 10
- MFC (Trichoderma viride [26]): 66.2 µM (≈ 20 µg/mL)
- MBC (Bacillus cereus [27]): 82.8 µM (≈ 25 µg/mL)
- MFC (Aspergillus niger [30]): 66.2 µM (≈ 20 µg/mL)
- MBC (Listeria monocytogenes [31]): 99.3 µM (≈ 30 µg/mL)
- Ratio (Pseudomonas aeruginosa [36]): 10
- Ratio (Talaromyces funiculosus [37]): 10
- Ratio (Penicillium ochrochloron [38]): 10
- Ratio (Aspergillus fumigatus [39]): 10
- MBC (Escherichia coli [40]): 66.2 µM (≈ 20 µg/mL)
- MFC (Aspergillus fumigatus [41]): 82.8 µM (≈ 25 µg/mL)
- MFC (Talaromyces funiculosus [42]): 66.2 µM (≈ 20 µg/mL)
- Ratio (Trichoderma viride [43]): 10
